The values that follow come from ChEMBL document CHEMBL1122317, “Role of substrate lipophilicity on the N-demethylation and type I binding of 3-O-alkylmorphine analogues” (J Med Chem, 1983).

The Km is the substrate concentration at which the rate is half of its maximum. One may read the Vmax as the top rate of the reaction or transport when substrate is in excess.

Holding throughout (type): ADME
Series [1] is described as follows: Michaelis constant in O-dealkylation. The method in brief:
(§1)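 Octyl[6-3H]morphine N- and O-dealkylation assayed radiometrically in rat liver microsomes (1 mg protein/mL). Triplicate 20-min incubations used eight substrate concentrations from 0.1 to 1.0 mM. Reactions were stopped with acetone and extracted, then metabolites were located by UV, scraped and counted by scintillation. Km and Vmax came from Lineweaver-Burk plots, averaged over three separate studies.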

Series [2] in a line: Michaelis constant in N-demethylation. The method, boiled down:
(§2)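 Male CD rat hepatic microsomes (1 mg protein/mL) in 0.15 M KCl-0.05 M Tris with 5 mM MgCl2 and an NADPH-generating system (0.33 mM NADP, 5.5 mM glucose 6-phosphate, 0.67 U/mL G6PDH). Incubated in air for 10 min at 37 °C. Formaldehyde measured colorimetrically with acetylacetone at 412 nm, correcting for substrate-free blanks. Km and Vmax taken from triplicates at 11 substrate concentrations.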

Series [3] is described as follows: Spectral dissociation constant of the compound. Conditions: read-out: Ks. The method in brief:
(§3)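 Type I difference spectra recorded at 350–500 nm in washed liver microsomes from fed, untreated 180–250 g male CD rats, 3 mg protein/mL in 0.15 M KCl-0.05 M Tris. Split-beam cuvettes were warmed to 37 °C for 5 min, then substrate added stepwise to the sample side and buffer to the reference. Ks came from double-reciprocal plots of the 390–420 nm absorbance difference. Triplicate determinations.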

The nature of series [4]: Vmax value in N-demethylation. The method in brief:
as §2

Series [5] is described as follows: Maximum optimal dose expressed as OD max X 10e-(2/3) mg. The method, boiled down:
as §3

Series [6] can be described thus: Vmax value in O-dealkylation. The method in brief:
as §1

Series [7] is described as follows: Maximum optimal dose expressed as OD max X 10e-(2/3) mg; ND = no detectable binding spectra. The method in brief:
as §3

Series [8] is described as follows: Spectral dissociation constant of the compound; ND = no detectable binding spectra. The method in brief:
as §3

Series [9] can be described thus: Rate of ethylmorphine N-demethylase in the presence of various concentrations (uM) at 2000 uM concentration. The method, boiled down: (§4)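 2 mM 3-O-ethylmorphine was N-demethylated for 10 min at 37 °C by male CD rat liver microsomes (1 mg protein/mL) with an NADPH-generating system, with 0, 20, 200 or 2000 μM added decyl or dodecyl analogue. Formaldehyde was read colorimetrically at 412 nm. Rate is nmol/min/mg protein, from triplicate incubations.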

Series [10] is described as follows: Rate of ethylmorphine N-demethylase in the presence of various concentrations (uM) at 200 uM concentration. The method in brief: as §4
Series [11] is described as follows: Rate of ethylmorphine N-demethylase in the presence of various concentrations (uM) at 0 uM concentration. The method in brief:
as §4

A short description of series [12]: Rate of ethylmorphine N-demethylase in the presence of various concentrations (uM) at 20 uM concentration. The method, boiled down: as §4

For `CCOc1ccc2c3c1OC1C(O)C=CC4C(C2)N(C)CCC341.Cl` (configuration not stated), the Michaelis-Menten constant (Km) in [1] was determined as 55 µM; in [2] it was 245 µM. Besides, the Kd in series [3] was 29.1 µM. Further, the Vmax in series [4] stood at 9.31 nM/min; in series [6] it was 1.86 nM/min. In [5], this molecule showed an OD max of 1.9 mg.

Turning to `CCCCCCCCCCOc1ccc2c3c1OC1C(O)C=CC4C(C2)N(C)CCC341.Cl` (configuration not stated), the OD max entry in series [7] is “No detectable binding spectra”. In addition, the Ks entry in series [8] was “No detectable binding spectra”. For the same molecule, the Rate was determined as 9.22 nM/min in series [9], 9.12 nM/min in series [10], 9.11 nM/min in [11] and 8.92 nM/min in series [12].

For the molecule `CCCCCCCCCCCCOc1ccc2c3c1OC1C(O)C=CC4C(C2)N(C)CCC341.Cl` (configuration not stated), the OD max result in series [7] is “No detectable binding spectra”. Moreover, in [8], the Ks result is “No detectable binding spectra”. Moreover, the Rate in series [9] stood at 9.06 nM/min; in [10] it was 8.98 nM/min; in series [11], 8.92 nM/min; in series [12], 8.81 nM/min.

As to `CCCOc1ccc2c3c1OC1C(O)C=CC4C(C2)N(C)CCC341.Cl` (configuration not stated), in series [3], the Kd was 28.4 µM. In series [5], this molecule gave an OD max of 1.8 mg.

With `CCCCCOc1ccc2c3c1OC1C(O)C=CC4C(C2)N(C)CCC341.Cl` (configuration not stated), the Kd in [3] was 14.6 µM. The OD max in [5] came out at 2 mg.

`CCCCCCCCCOc1ccc2c3c1OC1C(O)C=CC4C(C2)N(C)CCC341.Cl` (configuration not stated): in series [3], the Kd was found to be 7.6 µM. The same molecule gave an OD max in [5] of 2.15 mg.

`COc1ccc2c3c1O[C@H]1[C@@H](O)C=C[C@H]4[C@@H](C2)N(C)CC[C@@]341.O=S(=O)(O)O` gave an OD max in series [5] of 1.85 mg.

With `CCCCCCCOc1ccc2c3c1OC1C(O)C=CC4C(C2)N(C)CCC341.Cl` (configuration not stated), the Kd in [3] came out at 11.4 µM. For the same molecule, in [5], the OD max was determined as 1.8 mg.

On to `CCCCCCCCOc1ccc2c3c1OC1C(O)C=CC4C(C2)N(C)CCC341.Cl` (configuration not stated), for which the Km amounted to 125 µM in series [1] and 67 µM in series [2]. In addition, in series [3], the Kd came out at 8.8 µM. Further, the Vmax worked out at 1.98 nM/min in [4] and 3.57 nM/min in [6]. The molecule also registered an OD max in series [5] of 2.1 mg.

Take `CCCCCCOc1ccc2c3c1OC1C(O)C=CC4C(C2)N(C)CCC341.Cl` (configuration not stated): the Kd in series [3] stood at 12.8 µM. In series [5], this molecule came in with an OD max of 1.9 mg.

Regarding `CCCCOc1ccc2c3c1OC1C(O)C=CC4C(C2)N(C)CCC341.Cl` (configuration not stated), the Kd in series [3] was 18.1 µM. The OD max in [5] turned out to be 2.06 mg.
